# Screening results: PubChem BioAssay, Johns Hopkins Ion Channel Center
# In the library only some 3.5% were active in any assay of this set; here they are far more common.
# MrgX1 ag: agonists of human MrgX1 receptor. B-score at 10 µM. actives 0.44% (n = 310,000). MrgX1-HEK293 cells, Fluo-4 calcium fluorescence, agonist mode; active compounds read high. AID 588627;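 active = calcium response B-score plate-corrected fluorescence ratio at least 3 library SD, with starting fluorescence B-score inside 5 SD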
# Target sequence (Q96LB2 whole entry, looked up): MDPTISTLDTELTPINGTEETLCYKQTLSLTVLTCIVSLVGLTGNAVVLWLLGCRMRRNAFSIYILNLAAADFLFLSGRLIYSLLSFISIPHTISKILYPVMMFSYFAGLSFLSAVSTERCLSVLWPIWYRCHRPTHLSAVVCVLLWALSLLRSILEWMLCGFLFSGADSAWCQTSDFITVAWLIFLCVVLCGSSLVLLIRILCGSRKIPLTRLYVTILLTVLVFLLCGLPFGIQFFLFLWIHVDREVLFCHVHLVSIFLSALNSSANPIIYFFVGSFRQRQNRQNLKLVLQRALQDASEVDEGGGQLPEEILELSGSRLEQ
#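 Material – MrgX1-expressing HEK293 cells · Input – 15,000 cells seeded per well · Dosing – compound as first of three additions · Times – overnight seeding, then 1 h dark dye loading · Measured by – kinetic Fluo-4 NW fluorescence of intracellular calcium · Read-out – B-scored fluorescence response ratio · Benchmarks – positive and negative control wells on each plate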
# MrgX1 PAM: human MrgX1 positive allosteric modulation, primary screen; MrgX1-HEK293, Fluo-4 calcium flux, FDSS; active compounds read high; B-score at 10 µM; Q96LB2; AID 588675; actives 0.63% (n = 310,000);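 active = plate-corrected calcium response at least 3 library SD above typical, normal starting fluorescence, not activating the receptor alone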;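 note: compound read alongside a low EC10 to EC30 dose of BAM8-22 agonist; peak minus trough fluorescence over baseline measured at the second addition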
# RGS4 pot: potentiators or activators of RGS4; HEK293 M3R/inducible RGS4, carbachol calcium flux Fluo4; active compounds read low; actives 0.92% (n = 310,000); B-score at 10 µM;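 active = B-score of the integrated calcium signal more than 4 SD below the library mean, with starting fluorescence not abnormally high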;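 note: negative B-score means reduced calcium response which marks RGS4 activation or potentiation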
#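 System: HEK293 FlpIn-TREx cells, stable M3R, doxycycline-inducible RGS4. Timing: overnight RGS4 induction, 30 min dye load 37 °C, 20 min compound RT. Also added: carbachol, ECmax concentration. Measured by: Fluo4 fluorescence kinetic imaging of calcium. Evaluation: integrated calcium ratio converted to B score.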
# MrgX1 antag: antagonists of human MrgX1 receptor. Q96LB2. MRGX1-HEK293 calcium flux, Fluo-4, BAM8-22 antagonism; active compounds read low. B-score at 10 µM. actives 1.3% (n = 310,000);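 active = calcium-response B-score plate-corrected more than 3 library SD below zero, starting fluorescence within 5 deviations, no agonist response on first addition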;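 note: peak minus trough fluorescence over baseline after final BAM8-22 challenge near maximal dose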
# RGS4 inh: inhibitors of human RGS4; P49798; HEK293 M3R/RGS4 inducible, Fluo-4 calcium flux; active compounds read high; triggered by carbachol at its EC20; B-score at 10 µM; actives 0.45% (n = 310,000);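 active = B-score, a plate-corrected calcium signal, over three deviations above library mean, with baseline fluorescence within five deviations of library mean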;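 note: RGS4 expression induced by doxycycline in cells with stable M3 receptor; B-score is computed from the integrated fluorescence ratio over baseline after carbachol; higher B-score means a larger calcium signal and so more RGS4 inhibition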
# * hit, by the source's call; i = inactive; . = no result shown.
SMILES,MrgX1 ag,MrgX1 PAM,RGS4 pot,MrgX1 antag,RGS4 inh
Cc1cc2nc3ccc(=[N+](C)C)cc-3sc2cc1N,.,.,-8.45*,.,i
Oc1ccccc1/C=N/n1c(COc2ccccc2)n[nH]c1=S,i,6.61*,i,i,i
C=C(C)[C@@H]1CCC2(C(=O)O)CC[C@]3(C)[C@H](CC[C@@H]4[C@@]5(C)CCC(=O)C(C)(C)[C@@H]5CC[C@]43C)[C@@H]12 (stereo partly specified),i,i,i,-8.31*,i
Cn1c(SCC(=O)N2CCCC2)nnc1-c1cnccn1,i,i,i,i,i
Cc1ccc(NS(=O)(=O)c2c(C(=O)N3CCCCCC3)c(C)n(C)c2C)cc1C,i,i,i,i,i
CCCCn1c(N)c(N(CCOC)C(=O)c2sc3cc(F)ccc3c2Cl)c(=O)[nH]c1=O,i,i,i,i,i
C=C1SC(=Nc2c(C)cccc2Cl)N(C(=O)c2sc3ccccc3c2Cl)C12CCCCC2,i,i,i,-5.05*,i
COC(=O)C1(C(C[N+](=O)[O-])c2ccco2)C(=O)NCC1c1ccccc1 (stereo unspecified),41.8*,i,i,i,i
CC1=C(C(=O)OC2CCCCC2)C(c2ccccc2Br)NC(=O)N1 (stereo unspecified),i,i,i,i,i
O=C1CC(c2ccccc2)CC(O)=C1C=NCCc1ccccc1 (stereo unspecified),i,10.7*,i,i,i
Cc1ccc(C(=O)N2CC(C)OC(C)C2)cc1[N+](=O)[O-] (stereo unspecified),i,i,i,-4.96*,i
Cc1ccc(C(=O)O/N=C2\CC3CCC2(C)C3(C)C)cc1 (stereo unspecified),i,6.59*,i,i,i
Cc1ccc(C)c(-c2cc(C(=O)Nc3cccnc3)c3ccccc3n2)c1,i,i,-7.61*,i,i
COc1ccc(N/C=C2\CCOC2=O)cc1,i,i,i,i,i
Cn1c(=O)cc(SCC(=O)NCCC2=CCCCC2)c2cc(Cl)ccc21,i,i,i,i,i
Cc1ccc(S(=O)(=O)n2c([N+](=O)[O-])cnc2C)c(C)c1C,i,i,i,i,i
Cc1ccc(-c2nnn(CC(=O)N(CC(=O)NC3CCCCC3)c3ccccc3F)n2)o1,.,.,i,.,i
COc1ccc(-c2nnc(SCc3cc(C)cc(C)c3)o2)cc1,i,i,-7.19*,i,i
O=C1CCCC(O)=C1N=Nc1ccc(C(=O)O)cc1,i,i,i,i,i
O=C(CCN1C(=O)c2ccccc2S1(=O)=O)N1CCN(c2cccc(Cl)c2)CC1,i,i,i,i,i
COc1ccc(N(CC(=O)NCCSCc2ccccc2C)S(=O)(=O)c2ccccc2)cc1,i,i,-7.8*,i,i
CCOCCCNS(=O)(=O)c1ccccc1,i,i,i,i,i
COc1ccc(N(CC(=O)N/N=C(\C)c2ccc(OC)c(OC)c2)S(=O)(=O)c2ccccc2)cc1,i,i,i,i,i
COc1ccc([C@H]2[C@H](C(=O)C(C)(C)C)N3N=Cc4ccccc4C3C23C(=O)OC(C)(C)OC3=O)cc1 (stereo partly specified),i,i,i,-6.13*,i
CC(C)NC(=O)NC(=O)COC(=O)c1c2c(nc3ccccc13)CCC2,i,i,-7.05*,i,i
SMILES,MrgX1 ag,MrgX1 PAM,RGS4 pot,MrgX1 antag,RGS4 inh
COc1cccc(NC(=O)C(OC(=O)c2ccc([N+](=O)[O-])o2)c2ccccc2)c1 (stereo unspecified),i,i,i,i,i
O=C(NCCc1ccc(F)cc1)Nc1ccccc1Cl,i,i,i,i,i
NC(N)=N/N=C/c1ccccc1,i,i,i,i,i
Cc1ccc(NC(=O)CC2C(=O)NC3CCCCC3N2C(=O)c2ccc(F)cc2)cc1C (stereo unspecified),i,i,i,i,i
CCc1nc2ccc(C(=O)N3CCN(c4ccccc4)CC3)cc2nc1CC,i,i,i,i,i
O=C(Nc1cccc(NC(=O)c2ccc(-c3ccc(Br)cc3)o2)c1)c1ccccc1,i,i,i,-4.62*,i
O=c1[nH]c(S)c(/C=C2\C=Nc3ccccc32)s1,i,i,i,-5.37*,i
